ChEMBL document CHEMBL2396631, “(+)-Altholactone exhibits broad spectrum immune modulating activity by inhibiting the activation of pro-inflammatory cytokines in RAW 264.7 cell lines” (Bioorg Med Chem, 2013)
Active and inactive are the calls of the source. The rule behind the calls is not given here.

Assays:
[1] = Inhibition of LPS-induced NF-kappaB activation in mouse RAW264.7 cells after 18 hrs by luciferase assay; type: cell-based; conditions: RAW264.7, 18 h
In short: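 RAW264.7 cells stably carrying an NF-κB luciferase reporter plated at 5 × 10⁴ per well and allowed 24 h recovery. Then treated with compound plus LPS 100 ng/mL for 18 h. Lysates read after adding luciferase assay reagent. IC50 given as mean ± SE, n = 3.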

RAW264.7 [2] = assay: Cytotoxicity against mouse RAW264.7 cells after 18 hrs by MTT assay; type: cell-based; conditions: RAW264.7, 18 h
In short: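 Murine macrophage RAW264.7 cells exposed to compound about 18 h, tested at 6.25–100 µM from DMSO stock. MTT added for 2 h, formazan dissolved in DMSO and read at 570 nm. IC50 given as mean ± SE, n = 3.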

PC-3 = assay: Cytotoxicity against human PC3 cells up to 100 uM after 20 hrs by MTT assay; type: cell-based; conditions: pc-3, 20 h
In short: (§1)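 Non-tumorigenic MCF-10A and tumorigenic MCF-7, MDA-MB-231, PC3 and LNCaP cells grown in 96-well plates in their own growth media. Treated with 6.25, 12.5, 25, 50 or 100 µM compound from DMSO stock for 20 h, then MTT added for 2 h. Formazan dissolved in DMSO and absorbance read at 570 nm.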

LNCaP = assay: Cytotoxicity against human LNCAP cells up to 100 uM after 20 hrs by MTT assay; type: cell-based; in short: as §1
MCF7 = assay: Cytotoxicity against human MCF7 cells up to 100 uM after 20 hrs by MTT assay; type: cell-based; conditions: mcf7, 20 h; in short: as §1
MDA-MB-231 = assay: Cytotoxicity against human MDA-MB-231 cells up to 100 uM after 20 hrs by MTT assay; type: cell-based; conditions: mda-mb-231, 20 h; in short: as §1
MCF-10A = assay: Cytotoxicity against human MCF10A cells up to 100 uM after 20 hrs by MTT assay; type: cell-based; in short: as §1
RAW264.7 [3] = assay: Antiinflammatory activity in mouse RAW264.7 cells assessed as reduction of LPS-induced IFN-beta mRNA expression by quantitative real-time PCR analysis; type: functional, cell-based
In short: (§2)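 Cells treated with compound (0.7–12.5 µM) plus LPS 100 ng/mL. Total RNA analysed by SYBR Green real-time qPCR, with each gene normalised to GAPDH. Mean ± SD of three independent experiments; one-way ANOVA, p < 0.05 taken as significant.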

RAW264.7 [4] = assay: Antiinflammatory activity in mouse RAW264.7 cells assessed as reduction of LPS-induced IL-6 mRNA expression by quantitative real-time PCR analysis; type: functional, cell-based; in short: as §2
RAW264.7 [5] = assay: Antiinflammatory activity in mouse RAW264.7 cells assessed as reduction of LPS-induced G-CSF mRNA expression by quantitative real-time PCR analysis; type: functional, cell-based; in short: as §2
RAW264.7 [6] = assay: Antiinflammatory activity in mouse RAW264.7 cells assessed as reduction of LPS-induced MCP1 mRNA expression by quantitative real-time PCR analysis; type: functional, cell-based; in short: as §2
RAW264.7 [7] = assay: Antiinflammatory activity in mouse RAW264.7 cells assessed as reduction of LPS-induced IL-1beta mRNA expression by quantitative real-time PCR analysis; type: functional, cell-based; in short: as §2
RAW264.7 [8] = assay: Antiinflammatory activity in mouse RAW264.7 cells assessed as reduction of LPS-induced IP-10 mRNA expression by quantitative real-time PCR analysis; type: functional, cell-based; in short: as §2
RAW264.7 [9] = assay: Antiinflammatory activity in mouse RAW264.7 cells assessed as reduction of LPS-induced COX2 mRNA expression by quantitative real-time PCR analysis; type: functional, cell-based; in short: as §2
RAW264.7 [10] = assay: Antiinflammatory activity in mouse RAW264.7 cells assessed as reduction of LPS-induced iNOS mRNA expression by quantitative real-time PCR analysis; type: functional, cell-based; in short: as §2
RAW264.7 [11] = assay: Antiinflammatory activity in mouse RAW264.7 cells assessed as reduction of LPS-induced COX2 expression at 5 uM after 4 hrs by Western blot analysis; type: functional, cell-based
In short: (§3)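 Near-confluent cells treated with rising compound concentrations (1.5–12.0 µM) plus LPS for 4 h at 37 °C. Lysed directly in SDS loading buffer, sonicated, heated, run on 4–15% gels, then transferred. Probed for phospho-IκBα, IκBα, iNOS and COX-2, with β-actin as the loading reference; HRP secondaries used.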

RAW264.7 [12] = assay: Antiinflammatory activity in mouse RAW264.7 cells assessed as reduction of LPS-induced iNOS expression at 5 uM after 4 hrs by Western blot analysis; type: functional, cell-based; in short: as §3
RAW264.7 [13] = assay: Inhibition of LPS-induced NF-kappaB activation in mouse RAW264.7 cells assessed as reduction of IkappaBalpha phosphorylation at 1.5 to 12 uM after 4 hrs by Western blot analysis; type: cell-based; in short: as §3
RAW264.7 [14] = assay: Antiinflammatory activity in mouse RAW264.7 cells assessed as inhibition of LPS-induced nitric oxide production after 24 hrs by Griess assay; type: functional, cell-based; conditions: RAW264.7, 24 h
In short: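 Cells plated in RPMI1640, 24 h at 37 °C; medium changed, then compound plus E. coli 055:B5 LPS added. Supernatant mixed with Griess reagent (sulfanilamide/naphthylethylenediamine in H3PO4), 30 min at room temperature in the dark. IC50 given as mean ± SE, n = 3.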

Compound	IC50 [1]	IC50 (RAW264.7 [2])	Activity (PC-3)	Activity (LNCaP)	Activity (MCF7)	Activity (MDA-MB-231)	Activity (MCF-10A)	IC50 (RAW264.7 [3])	IC50 (RAW264.7 [4])	IC50 (RAW264.7 [5])	IC50 (RAW264.7 [6])	IC50 (RAW264.7 [7])	IC50 (RAW264.7 [8])	IC50 (RAW264.7 [9])	IC50 (RAW264.7 [10])	inhibition (RAW264.7 [11])	inhibition (RAW264.7 [12])	inhibition (RAW264.7 [13])	IC50 (RAW264.7 [14])
CC(=O)O[C@H]1[C@@H]2OC(=O)C=C[C@@H]2O[C@@H]1c1ccccc1 [(+)-3-O-ACETYLALTHOLACTONE]	34.3 µM	36.1 µM																	
O=C1C=C[C@@H]2O[C@H](c3ccccc3)[C@@H](O)[C@@H]2O1 [ALTHOLACTONE]	6.7 µM	43.4 µM	Non-toxic	Non-toxic	Non-toxic	Non-toxic	Non-toxic	0.8 µM	0.9 µM	4 µM	4 µM	3 µM	5 µM	3 µM	2 µM	Active	Active	Active	0.8 µM
O=C1C=CC[C@H](/C=C/c2ccccc2)O1 [GONIOTHALAMIN]	27.4 µM	34.2 µM																	
